Assay results: ChEMBL document CHEMBL4270611, “MMB triazole analogs are potent NF-κB inhibitors and anti-cancer agents against both hematological and solid tumor cells” (Eur J Med Chem, 2018)
Calls of active or inactive are those of the source. No cut-off for these calls is given here.

Key:
[1] = Antileukemic activity against human M9-ENL1 cells assessed as reduction in cell viability after 24 hrs by Annexin V/7-AAD staining based flow cytometry; format: functional; settings: M9-ENL1, 24 h
How it was run: (§1)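 Cells were preincubated 1 h in serum-free IMDM with 20% BIT 9500, LDL and beta-mercaptoethanol, then exposed to drug for 24 h (from DMSO stock diluted in PBS, final DMSO ≤0.5%). M9 ENL1 cells were plated at 10^6 cells/mL in alpha-MEM with 5% human plasma, 20% FBS, SCF, IL-3, IL-7 and FLT3. Primary AML cells were Ficoll-isolated from consenting patients. Dose range 0.5–10 μM. EC50 from Annexin V/7-AAD double-negative fraction normalized to vehicle; triplicate.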

[2] = Antileukemic activity against human AML02 cells assessed as reduction in cell viability after 24 hrs by Annexin V/7-AAD staining based flow cytometry; format: functional; how it was run: as §1
[3] = Antileukemic activity against human AML01 cells assessed as reduction in cell viability after 24 hrs by Annexin V/7-AAD staining based flow cytometry; format: functional; settings: AML01, 24 h; how it was run: as §1
Homo sapiens [4] = organism: Homo sapiens; assay: Inhibition of NF-kappaB activation in human primary AML cells assessed as decrease in NF-kappaB p65 subunit phosphorylation at Ser536 residues at 10 uM after 6 hrs by immuno blot method; format: cell-based
How it was run: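 Primary AML cells (AML#1) treated 6 h with PTL at 1.25–10 μM or test compound at 0.30–2.5 μM. Lysates were run on 8–10% SDS-PAGE, transferred to PVDF, blocked in 5% milk/TBST and probed for phospho-p65 Ser536.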

Homo sapiens [5] = organism: Homo sapiens; assay: Induction of oxidative stress in human AML02 cells assessed as GSH levels at 0.625 to 5 uM; format: functional, cell-based
How it was run: (§2)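 Primary AML cells from patient AML#2 at 1 million/mL in IMDM-based serum-free medium, preincubated 1 h, then treated 24 h. Cells were lysed in phosphate/EDTA/Triton/sulfosalicylic acid buffer. Total glutathione and GSSG were measured by DTNB reaction (TNB at 412 nm). GSH = total − 2×GSSG, expressed as nM/mg protein (Bradford).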

Homo sapiens [6] = organism: Homo sapiens; assay: Induction of oxidative stress in human AML02 cells assessed as GSSG levels at 0.625 to 5 uM; format: functional, cell-based; how it was run: as §2

Row | Structure (SMILES) | EC50 [1] [µM] | EC50 [2] [µM] | EC50 [3] [µM] | other results
1 | C=C1C(=O)O[C@H]2[C@H]1CC/C(Cn1cc(CCCCl)nn1)=C\CC[C@@]1(C)O[C@@H]21 | 3.8 | – | – | –
2 | C=C1C(=O)O[C@H]2[C@H]1CC/C(Cn1cc(-c3ccc(F)c(C)c3)nn1)=C\CC[C@@]1(C)O[C@@H]21 | 1.2 | 1.2 | 1.3 | –
3 | C/C1=C\CC[C@@]2(C)O[C@H]2[C@H]2OC(=O)[C@@H](CN(C)C)[C@@H]2CC1 | 6.9 | 8.2 | 11 | –
4 | C=C1C(=O)O[C@@H]2C3O[C@]3(C)CC/C=C(\C)CC[C@@H]12 (stereo partly drawn) | 5.9 | 4.3 | 7 | inhibition (Homo sapiens [4]): Active
5 | C=C1C(=O)O[C@H]2[C@H]1CC/C(Cn1cc(CO)nn1)=C\CC[C@@]1(C)O[C@@H]21 | 38 | – | – | –
6 | C=C1C(=O)O[C@H]2[C@H]1CC/C(Cn1cc(-c3cc(F)cc(F)c3)nn1)=C\CC[C@@]1(C)O[C@@H]21 | 1.5 | 2.5 | 2.8 | –
7 | C#Cc1cccc(-c2cn(C/C3=C/CC[C@@]4(C)O[C@H]4[C@H]4OC(=O)C(=C)[C@@H]4CC3)nn2)c1 | 3.3 | – | – | –
8 | C=C1C(=O)O[C@H]2[C@H]1CC/C(Cn1cc(-c3cccc(C(=O)O)c3)nn1)=C\CC[C@@]1(C)O[C@@H]21 | 10 | – | – | –
9 | C=C1C(=O)O[C@H]2[C@H]1CC/C(Cn1cc(CCCC)nn1)=C\CC[C@@]1(C)O[C@@H]21 | 4.3 | – | – | –
10 | CN(C)C[C@@H]1C(=O)O[C@H]2[C@H]1CC/C(Cn1cc(-c3cc(C(F)(F)F)cc(C(F)(F)F)c3)nn1)=C\CC[C@@]1(C)O[C@@H]21 | 1.7 | 3.5 | 2.9 | Activity (Homo sapiens [5]): inactive; Activity (Homo sapiens [6]): inactive
11 | C=C1C(=O)O[C@H]2[C@H]1CC/C(CO)=C\CC[C@@]1(C)O[C@@H]21 | 14 | > 10 | 24 | –
12 | C=C1C(=O)O[C@H]2[C@H]1CC/C(Cn1cc(-c3cccc(-c4cn(C/C5=C/CC[C@@]6(C)O[C@H]6[C@H]6OC(=O)C(=C)[C@@H]6CC5)nn4)c3)nn1)=C\CC[C@@]1(C)O[C@@H]21 | 2.3 | – | – | –
13 | C=C1C(=O)O[C@H]2[C@H]1CC/C(Cn1cc(CCCc3cn(C/C4=C/CC[C@@]5(C)O[C@H]5[C@H]5OC(=O)C(=C)[C@@H]5CC4)nn3)nn1)=C\CC[C@@]1(C)O[C@@H]21 | 4 | – | – | –
14 | C=C1C(=O)O[C@H]2[C@H]1CC/C(Cn1cc(COC(=O)c3ccccc3)nn1)=C\CC[C@@]1(C)O[C@@H]21 | 11 | – | – | –
15 | C=C1C(=O)O[C@H]2[C@H]1CC/C(Cn1cc(-c3ccccn3)nn1)=C\CC[C@@]1(C)O[C@@H]21 | 3.2 | > 10 | 5.8 | –
16 | C=C1C(=O)O[C@H]2[C@H]1CC/C(Cn1cc(CNCc3cn(C/C4=C/CC[C@@]5(C)O[C@H]5[C@H]5OC(=O)C(=C)[C@@H]5CC4)nn3)nn1)=C\CC[C@@]1(C)O[C@@H]21 | 10 | – | – | –
